ChEMBL document CHEMBL4368905, “5,6,7,8-Tetrahydro-1,6-naphthyridine Derivatives as Potent HIV-1-Integrase-Allosteric-Site Inhibitors” (J Med Chem, 2019)

Key:
[1] = tested on: Human immunodeficiency virus 1; experiment: Antiviral activity against wild type HIV-1 NL4-3 infected in human MT2 cells after 5 days by dual luciferase reporter gene assay; type: functional, organism-based; conditions: Human immunodeficiency virus 1, NL4-3, MT2, 120 h
How it was run: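 HIV-1 NL4-3 replication (viral outgrowth) in MT-2 cells. EC50 from multiple replicates.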

[2] = Cytotoxicity against human MT2 cells assessed as reduction in cell viability after 4 days by XTT assay; type: cell-based
How it was run: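 Cytotoxicity in MT-2 cells, test compound up to a maximal concentration of 40 μM.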

[3] = Displacement of [3H]-2-tert-butoxy-2-(2-methyl-4-p-tolylquinolin-3-yl)acetic acid from LEDGF/p75 binding site of HIV1 integrase preincubated with radioligand for 1 hr followed by compound addition and measured after 1 hr by microbeta counting assay; set-up: species or system Human immunodeficiency virus 1
How it was run: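 Displacement of tritiated ligand from the LEDGF/p75 binding site on integrase. IC50 from a single replicate.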

[4] = Clearance in rat at 1 mg/kg, iv or 5 mg/kg, po by LC-MS/MS analysis; type: ADME, organism-based; conditions: in vivo
How it was run: (§1)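 Rats dosed 1 mg/kg IV and 5 mg/kg PO. Clearance, Vss and oral bioavailability derived from these profiles.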

[5] = Volume of distribution at steady state in rat at 1 mg/kg, iv or 5 mg/kg, po by LC-MS/MS analysis; type: ADME, organism-based; conditions: in vivo, read-out: Vdss; how it was run: as §1
[6] = tested on: Human immunodeficiency virus 1; experiment: Antiviral activity against HIV-1 NL4-3 harboring integrase T124A mutant infected in human MT2 cells after 5 days by dual luciferase reporter gene assay; type: functional, organism-based; conditions: Human immunodeficiency virus 1, NL4-3, MT2, 120 h
How it was run: (§2)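 NL4-3 HIV-1 carrying integrase substitutions engineered into the pol gene. The assay measures inhibition of viral outgrowth in MT-2 cell culture, and the value is reported as EC50.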

[7] = tested on: Human immunodeficiency virus 1; experiment: Antiviral activity against HIV-1 NL4-3 harboring integrase T125A mutant infected in human MT2 cells after 5 days by dual luciferase reporter gene assay; type: functional, organism-based; conditions: Human immunodeficiency virus 1, NL4-3, MT2, 120 h; how it was run: as §2
[8] = tested on: Human immunodeficiency virus 1; experiment: Antiviral activity against HIV-1 NL4-3 harboring integrase T124A/T125A double mutant infected in human MT2 cells after 5 days by dual luciferase reporter gene assay; type: functional, organism-based; conditions: Human immunodeficiency virus 1, NL4-3, MT2, 120 h; how it was run: as §2
[9] = tested on: Human immunodeficiency virus 1; experiment: Antiviral activity against HIV-1 NL4-3 harboring integrase T124N mutant infected in human MT2 cells after 5 days by dual luciferase reporter gene assay; type: functional, organism-based; conditions: Human immunodeficiency virus 1, NL4-3, MT2, 120 h; how it was run: as §2
[10] = tested on: Human immunodeficiency virus 1; experiment: Antiviral activity against HIV-1 NL4-3 harboring integrase T124A/T125N double mutant infected in human MT2 cells after 5 days by dual luciferase reporter gene assay; type: functional, organism-based; conditions: Human immunodeficiency virus 1, NL4-3, MT2, 120 h; how it was run: as §2
[11] = Oral bioavailability in rat at 5 mg/kg by LC-MS/MS analysis; type: ADME, organism-based; conditions: in vivo; how it was run: as §1
[12] = Metabolic stability in rat liver microsomes assessed as parent compound remaining at 0.5 uM after 10 mins in presence of NADPH by LC-MS/MS analysis; type: ADME, Microsome; conditions: read-out: Stability
How it was run: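 Rat liver microsomes, compound at 0.5 μM, incubated 10 minutes. Read-out is percent of parent remaining.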

| SMILES | EC50 [1] [nM] | clearance [4] [mL/min/kg] | Vd [5] [L/kg] | CC50 at 96 h [2] [nM] | IC50 [3] [nM] | also measured |
| --- | --- | --- | --- | --- | --- | --- |
| Cc1ccc(-c2c(C(OC(C)(C)C)C(=O)O)c(C)nc3ccccc23)cc1 (stereo not drawn) | 150 |  |  | > 40000 |  |  |
| Cc1ccc(-c2c3c(nc(C)c2C(OC(C)(C)C)C(=O)O)CCN(c2cccc(-c4ccccc4)c2)C3)cc1 (stereo not drawn) | 280 |  |  | > 40000 | 430 |  |
| Cc1ccc(-c2c3c(nc(C)c2[C@H](OC(C)(C)C)C(=O)O)CCN(C(=O)CCc2ccccc2)C3)cc1 | 340 | 163 | 2 | > 40000 | 760 |  |
| Cc1ccc(-c2c3c(nc(C)c2[C@H](OC(C)(C)C)C(=O)O)CCN(C(=O)NCc2ccccc2)C3)cc1 | 500 |  |  | > 40000 | 310 |  |
| Cc1ccc(-c2c3c(nc(C)c2[C@H](OC(C)(C)C)C(=O)O)CCN(CCCc2ccccc2)C3)cc1 | 10 | 171 | 16 | > 40000 | 70 | EC50 [6]: 17 nM; EC50 [7]: 21 nM; EC50 [8]: 34 nM; EC50 [9]: 20 nM; EC50 [10]: 31 nM |
| Cc1ccc(-c2c3c(nc(C)c2[C@H](OC(C)(C)C)C(=O)O)CCN(c2ccc(-c4ccccc4)cc2)C3)cc1 | 320 |  |  | > 40000 | 220 |  |
| Cc1ccc(-c2c3c(nc(C)c2[C@H](OC(C)(C)C)C(=O)O)CCN(Cc2ccccc2)C3)cc1 | 300 | 21 | 7 | > 40000 | 830 | bioavailability [11]: 35% |
| CC(=O)N1CCc2nc(C)c(C(OC(C)(C)C)C(=O)O)c(-c3ccc(C)cc3)c2C1 (stereo not drawn) | 1900 |  |  | > 40000 | 17000 |  |
| Cc1ccc(-c2c3c(nc(C)c2[C@H](OC(C)(C)C)C(=O)O)CCN(CCOc2ccccc2)C3)cc1 | 200 |  |  | > 40000 | 170 |  |
| Cc1ccc(-c2c3c(nc(C)c2[C@H](OC(C)(C)C)C(=O)O)CCN(C(=O)OCc2ccccc2)C3)cc1 | 230 | 118 | 19 | > 40000 | 140 | bioavailability [11]: 71% |
| COC(=O)N1CCc2nc(C)c(C(OC(C)(C)C)C(=O)O)c(-c3ccc(C)cc3)c2C1 (stereo not drawn) | 1600 |  |  | > 40000 | 4200 |  |
| Cc1nc2c(c(-c3cc(F)c4c(c3C)CCCO4)c1[C@H](OC(C)(C)C)C(=O)O)CN(CCCc1ccccc1)CC2 | 4 | 82 | 6 | > 40000 | 16 | EC50 [7]: 7 nM; EC50 [8]: 6 nM; EC50 [9]: 6 nM; remaining at 10 min, 0.5 µM [12]: 78%; bioavailability [11]: 10% |
| CCCCCN1CCc2nc(C)c(C(OC(C)(C)C)C(=O)O)c(-c3ccc(C)cc3)c2C1 (stereo not drawn) | 210 |  |  | > 40000 | 1100 |  |
| Cc1ccc(-c2c3c(nc(C)c2[C@H](OC(C)(C)C)C(=O)O)CCN(CCc2ccccc2)C3)cc1 | 240 |  |  | > 40000 | 850 |  |
| Cc1ccc(-c2c3c(nc(C)c2[C@H](OC(C)(C)C)C(=O)O)CCN(C/C=C/c2ccccc2)C3)cc1 | 120 |  |  | > 40000 | 160 |  |
| Cc1ccc(-c2c3c(nc(C)c2C(OC(C)(C)C)C(=O)O)CCN(C)C3)cc1 (stereo not drawn) | 2100 |  |  | > 40000 | 5800 |  |
| Cc1ccc(-c2c3c(nc(C)c2C(OC(C)(C)C)C(=O)O)CCN(S(C)(=O)=O)C3)cc1 (stereo not drawn) | 2600 |  |  | > 40000 | 2200 |  |
| Cc1ccc(-c2c3c(nc(C)c2[C@H](OC(C)(C)C)C(=O)O)CCN(c2ccccc2)C3)cc1 | 470 | 24 | 3 | > 40000 | 230 |  |

Second part, led by results:

| EC50 [1] [nM] | clearance [4] [mL/min/kg] | Vd [5] [L/kg] | SMILES | CC50 at 96 h [2] [nM] | IC50 [3] [nM] | also measured |
| --- | --- | --- | --- | --- | --- | --- |
| 1 |  |  | Cc1ccc(CCCN2CCc3nc(C)c([C@H](OC(C)(C)C)C(=O)O)c(-c4cc(F)c5c(c4C)CCCO5)c3C2)cc1F | > 40000 | 11 |  |
| 1 |  |  | Cc1nc2c(c(-c3cc(F)c4c(c3C)CCCO4)c1[C@H](OC(C)(C)C)C(=O)O)CN(CCCc1ccccc1F)CC2 | > 40000 | 8 |  |
| 2 |  |  | Cc1ccccc1CCCN1CCc2nc(C)c([C@H](OC(C)(C)C)C(=O)O)c(-c3cc(F)c4c(c3C)CCCO4)c2C1 | > 40000 | 19 |  |
| 70 | 24 | 9 | Cc1ccc(-c2c3c(nc(C)c2C(OC(C)(C)C)C(=O)O)CCN(Cc2ccccc2-c2ccccc2)C3)cc1 (stereo not drawn) | > 40000 | 80 | bioavailability [11]: 25% |
| 39 | 152 | 66 | Cc1ccc(-c2c3c(nc(C)c2C(OC(C)(C)C)C(=O)O)CCN(CCCC2CCCC2)C3)cc1 (stereo not drawn) | > 40000 | 240 | bioavailability [11]: 32% |
| 2 |  |  | Cc1cccc(CCCN2CCc3nc(C)c([C@H](OC(C)(C)C)C(=O)O)c(-c4cc(F)c5c(c4C)CCCO5)c3C2)c1 | > 40000 | 29 |  |
| 4 |  |  | Cc1nc2c(c(-c3cc(F)c4c(c3C)CCCO4)c1[C@H](OC(C)(C)C)C(=O)O)CN(CCCc1cccc(F)c1)CC2 | > 40000 | 44 |  |
| 4 | 92 | 1 | Cc1nc2c(c(-c3cc(F)c4c(c3C)CCCO4)c1[C@H](OC(C)(C)C)C(=O)O)CN(CCCc1ccc(F)cc1)CC2 | > 40000 | 15 | remaining at 10 min, 0.5 µM [12]: 78%; bioavailability [11]: 10% |
| 2 |  |  | Cc1ccc(CCCN2CCc3nc(C)c([C@H](OC(C)(C)C)C(=O)O)c(-c4cc(F)c5c(c4C)CCCO5)c3C2)cc1 | > 40000 | 12 |  |
| 5 |  |  | Cc1nc2c(c(-c3cc(F)c4c(c3C)CCCO4)c1[C@H](OC(C)(C)C)C(=O)O)CN(CC1CC1c1ccccc1)CC2 (mixture of isomers) | > 40000 | 24 |  |
| 58 |  |  | Cc1nc2c(c(-c3cc(F)c4c(c3C)CCCO4)c1[C@H](OC(C)(C)C)C(=O)O)CN(CCCc1ccncc1)CC2 (single isomer, unassigned; atropisomer) | > 40000 | 40 |  |
| 52 |  |  | Cc1nc2ccccc2c(-c2ccc3c4c(ccnc24)CCO3)c1[C@H](OC(C)(C)C)C(=O)O [BI-224436] | > 40000 | 71 |  |
